# T cell modulator – modulates CD8 T cell binding to vesicles; 2C CD8+ T cell-vesicle binding, flow cytometry; hits give low values; response (vesicle binding), % at 7 µM; actives 0.068% (n = 330,000); AID 2052;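 active = response, share of CD8 T cells binding vesicles, and their 90th percentile fluorescence all below set limits, cut at about 80% in these data, passing the limit was not always enough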;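 note: values below 100% mean blocked vesicle binding to the CD8+ T cells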
#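 System: murine 2C transgenic CD8+ T lymphocytes; also added: QL9-loaded Drosophila micro-vesicles; times: binding 1.5 h at 37 °C; measured by: flow cytometry, PE anti-B7-1 (FL2) versus Alexa647 anti-CD8 (FL8), PFA-fixed; control set: Peptide-free naked vesicles (low) and QL9 vesicles with 0.7% DMSO vehicle (high)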
# Pemphigus Ab inh – inhibitors of pemphigus antibody binding to human desmoglein-3. P32926. DSG3-coupled beads, scFv-anti-DSG3-GFP binding, flow cytometry; hits give low values. binding (percent of control), % at 10 µM. actives 0.48% (n = 310,000);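 active = binding more than 3 SD below its plate's average and above zero; inconclusive = below that plate limit but binding exactly zero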;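 note: hits lower antibody fragment binding to DSG3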
# LANA-H2A inh – blocks KSHV LANA binding to histone H2A/H2B | Q9QR71 | cell-free LANA-H2A/H2B peptide, fluorescence polarization | inhibition, % (no concentration beside the values) | actives 0.6% (n = 320,000); in the data active = inhibition mostly above about 10%, no sharp cut-off; inactive = mostly below about 6.7%
# Arrestin-AP2 inh – inhibitors of human beta-arrestin and AP2 interaction; FITC-arrestin peptide / GST-AP2 beads, flow cytometry; AP2 beta2 appendage carries R879A mutation; inhibition, % at 10 µM; actives 0.31% (n = 340,000);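 active = inhibition above a set limit, near 3 SD of compounds lacking own fluorescence, cut at about 54% in these data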;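 note: plate controls were DMSO wells for no effect and 5 µM unlabelled arrestin peptide for full effect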
#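 System: GST-AP2 R879A glutathione beads | Also added: FITC-arrestin peptide, 50 nM | Times: 12 min plus 1 h, RT | Signal: Bead flow cytometry, FITC channel | Buffer or medium: PBS with 0.05% Tween 20 and 0.1% BSA | Read-out basis: Percent drop in bead-associated FITC signal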
# HDAC3 inh – inhibitors of human histone deacetylase 3. O15379. recombinant HDAC3, fluorogenic peptide/trypsin coupled, fluorescence. inhibition, % at 8.3 µM. actives 0.15% (n = 320,000). AID 2718; in the data active = inhibition above about 26%, passing the limit was not always enough; inconclusive = no clear call, values can overlap the other calls
# JMJD2C inh – human JMJD2C demethylase inhibition; Q9H3R0; inhibition, % at 2.35 µM; AID 2099; actives 0.069% (n = 330,000); GST-JMJD2C(1-420) H3K9me3 demethylation, DELFIA europium;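 active = more than half of a compound's replicate wells show inhibition beyond 50%, single wells judged on their own value; inconclusive = some, but no more than half, of replicates pass 50% inhibition; inactive = no replicate passes 50% inhibition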;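 note: signal counts dimethyl H3K9 product captured on neutravidin plate; 0% = median of DMSO wells and 100% = 0.3 times that DMSO median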
# Target sequence (Q9H3R0 1-420 limits assumed): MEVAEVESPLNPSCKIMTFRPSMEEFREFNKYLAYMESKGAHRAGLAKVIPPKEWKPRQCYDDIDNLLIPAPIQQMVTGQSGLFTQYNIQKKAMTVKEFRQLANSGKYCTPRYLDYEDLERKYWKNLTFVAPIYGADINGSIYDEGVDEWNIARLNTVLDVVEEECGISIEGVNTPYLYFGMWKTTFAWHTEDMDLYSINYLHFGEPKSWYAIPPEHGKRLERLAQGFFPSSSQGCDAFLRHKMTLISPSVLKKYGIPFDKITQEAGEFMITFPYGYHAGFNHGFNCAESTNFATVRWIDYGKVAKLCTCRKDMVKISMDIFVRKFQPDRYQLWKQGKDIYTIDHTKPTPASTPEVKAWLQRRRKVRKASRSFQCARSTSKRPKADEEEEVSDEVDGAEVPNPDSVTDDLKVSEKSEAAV
# * hit, by the source's call; i = inactive; ? = inconclusive; . = no result given; ! = not active in a repeat. Rows were chosen to be rich in hits. Some 1.6% of all compounds tested hit in one or more screens of this group.
SMILES,T cell modulator,Pemphigus Ab inh,LANA-H2A inh,Arrestin-AP2 inh,HDAC3 inh,JMJD2C inh
NS(=O)(=O)c1ccc(NC(=O)COc2ccc(C(=O)c3ccc(F)cc3)cc2)cc1,208,54*,-1,12,8,39
N#C/C(=C(/O)CN1CCCCC1)c1nc(-c2ccc(Cl)cc2)cs1,179,103,0,0,0,2
Cc1ccc2cc(-c3noc(C4CCCCC4)n3)c(=O)[nH]c2c1,554,-18*,-3,2,3,-10
Cc1c(C(=O)Nc2ccc(OCc3ccccc3)cc2)cccc1[N+](=O)[O-],452,39*,-13,-2,1,-2
O=C(CCNS(=O)(=O)c1ccccc1C(F)(F)F)NCCCSc1ccccc1,238,100,0,36,8,15
Cc1ccc2oc(=O)n(Cc3ccccc3)c2c1,241,90,6,5,5,3
C#CCn1c(=NC(=O)c2ccc(S(=O)(=O)N3CCc4ccccc4C3)cc2)sc2cc(S(N)(=O)=O)ccc21,228,97,8,6,-2,13
Cc1cccc(-n2ncc3c2CCCC3NC(=O)Cc2c(C)noc2C)c1C (stereo not drawn),733,109,3,-4,0,-16
CCO[C@H]1OC(C(=O)NCc2nc3ccccc3[nH]2)=C[C@@H](C2CCCCC2)[C@@H]1CCCO,490,100,18*,9,3,-5
Cc1ccc(S(=O)(=O)N[C@@H](C)C(=O)N2CCC(C(=O)N3CCC[C@H]3C(=O)O)CC2)cc1,256,112,7.6*,11,-3,12
CC1(C)C(/C=C/C=C/C=C/C=C2\N(CCCCS(=O)(=O)O)c3ccc4ccccc4c3C2(C)C)=[N+](CCCCS(=O)(=O)[O-])c2ccc3ccccc3c21,620,33*,10,42,0,.
Cc1ccc(CN2CCN(C(=O)c3ccncc3)CC2)cc1,573,62*,-2,-7,1,-3
CCCCN1C=C(C(=O)OC)C(c2ccccc2C(F)(F)F)C(C(=O)OC)=C1,480,-28*,-5,3,-4,-37
CC(C)(CNc1ccc(S(=O)(=O)C(F)(F)F)cc1[N+](=O)[O-])N1CCOCC1,457,100,27*,15,-7,-34
O=C(CCN1C(=O)/C(=C/c2ccc(F)cc2)SC1=S)NC1C=CS(=O)(=O)C1 (stereo not drawn),111,60*,6,14,-2,0
COc1ccc(CNC(=O)C2CCCN(c3nn4c(=O)cc(C)nc4s3)C2)cc1 (stereo not drawn),401,.,6,-8,8,11
CN(C)S(=O)(=O)c1cccc(-n2sc3ccccc3c2=O)c1,146,29*,-3,20,0,.
Cc1nnc(SCC2=C(C(=O)O)N3C(=O)C(NC(=O)Cn4cnnn4)C3SC2)s1 (stereo not drawn),292,114,6,-1,-2,-6
COc1cc(OC)cc(C(=O)NCC(=O)OCC(=O)NCc2ccco2)c1,346,89,3,0,33*,5
CCN(C(=O)COC(=O)c1ccccc1Oc1ccccc1)c1c(N)n(Cc2ccccc2)c(=O)[nH]c1=O,.,.,.,5,.,.
CCOC(=O)c1ccc(OC(=O)CCCCCN=C(N)N)cc1,373,100,-5,-5,93*,19
Cc1ccc2nc(-c3cccc(Br)c3)cc(C(=O)NCC3CCCO3)c2c1 (stereo not drawn),404,104,5,-6,8,-2
CC1CN(Cc2c(O)ccc3c2oc(=O)c2ccccc23)CC(C)O1 (stereo not drawn),147,98,-2,16,8,54*
O=C(NC1CCN(C(=O)Nc2ccc(F)cc2)CC1)c1ccccc1F,165,103,-2,-7,0,-7
CCS(=O)(=O)N1Cc2ccccc2CC1C(=O)N(C)CC(=O)Nc1ccc(F)c(F)c1F (stereo not drawn),614,106,32*,23,0,6
SMILES,T cell modulator,Pemphigus Ab inh,LANA-H2A inh,Arrestin-AP2 inh,HDAC3 inh,JMJD2C inh
Cc1ccc(CNC(=O)c2ccc(C)c(S(=O)(=O)N3CCCCC3)c2)cc1,193,103,2,2,6,3
O=S(=O)(NC1CC1)c1ccc(S(=O)(=O)N2CCC3(CC2)OCCO3)cc1,255,113,19*,14,4,-1
CCOc1ccc(S(=O)(=O)N2CCN(C(=O)c3ccccc3Cc3ccccc3)CC2)cc1,259,80*,-8,3,6,9
CC(=O)Nc1ccc(NC(=O)Nc2ccc(C)cc2C)cc1,258,85,15*,6,6,-17
O=c1c2c3nc4ccccc4nc3n(-c3ccc4c(c3)OCCO4)c2ncn1C1CCCC1,85,66*,0,3,-16,.
CCOc1ccc(C2C3=C(CCCC3=O)Nc3nc(C(F)(F)F)nn32)cc1OC (stereo not drawn),200,109,-4,6,12,4
CCc1ccc(-c2cc3c(=O)n(CC(=O)N4CCCCCC4)nc(C)n3n2)cc1,124,106,-2,14,2,-22
CNC[C@H]1Oc2ccc(NC(=O)Cc3cn(C)c4ccccc34)cc2CC(=O)N([C@@H](C)CO)C[C@H]1C,502,105,16*,5,2,0
O=C(O)c1cc(O)c2c(c1)[C@H]([C@H]1c3cc(C(=O)O)cc(O)c3C(=O)c3c(O[C@@H]4O[C@H](CO)[C@@H](O)[C@H](O)[C@H]4O)cccc31)c1cccc(OC3O[C@H](CO)[C@@H](O)[C@H](O)[C@H]3O)c1C2=O (stereo partly drawn),849,-9.0*,8,21,5,-28
COc1ccc(CNC(=O)Cn2nnc3ccccc3c2=O)cc1,697,102,-2,-4,4,16
Cc1cc(C(=O)CSc2nnnn2C)c(C)n1-c1ccc2c(c1)OCCO2,376,.,0,-4,1,-4
COc1ccc2c(c1)OC[C@H]1[C@H]2N2C(=O)CN(Cc3ccccc3)C(=O)[C@@]2(C)[C@H]1c1ccccc1,.,109,.,9,.,.
C#CCn1c(=NC(=O)c2sc3ccccc3c2Cl)sc2cc(S(N)(=O)=O)ccc21,0,109*,-6,-15,1,-19
CCCCCCC1(C)NC(=S)N(c2ccccc2)N1 (stereo not drawn),167,97,13*,-8,?,-4
CC(=O)OC[C@]12CC[C@H]3[C@@](C)(CC[C@H]4C(C)(C)CCC[C@]34C)[C@@H]1C[C@H](C1=CC(=O)O[C@@H]1OC(C)=O)O2,276,.,.,.,0,15
CCN(CC(=O)NCC1CCCO1)S(=O)(=O)c1ccc(Cl)cc1 (stereo not drawn),251,111,3,11,9,50*
Cc1ccc(S(=O)(=O)N2CCC(C(=O)OCC(=O)NC3(C#N)CCCCC3)CC2)cc1C,483,97,1,-6,13,8
O=C1CC(N(O)C2CC(=O)N(Cc3ccccc3)C2=O)C(=O)N1Cc1ccccc1 (stereo not drawn),295,.,-1,6,2,10
O=C(CCc1c[nH]c2ccccc12)N1CCN(c2ccc(O)cc2)CC1,321,101,2,-5,1,-5
CCCCn1c(N)c(N(CC)C(=O)COc2ccc(C#N)cc2)c(=O)[nH]c1=O,337,117,2,-5,-9,2
N=c1n(CC(=O)c2cccc([N+](=O)[O-])c2)c2ccccc2n1Cc1ccccc1,367,111,0,25,-2,61*

# Bioassay records as filed in PubChem.
